Assay results published in ChEMBL document CHEMBL4433205, “Dual Pharmacophores Explored via Structure-Activity Relationship (SAR) Matrix: Insights into Potent, Bifunctional Opioid Ligand Design” (J Med Chem, 2019).
Active and inactive are the calls of the source.

Biological target: T1, Mu-type opioid receptor (Rattus norvegicus, UniProt P33535)
Assay: Displacement of [3H]diprenorphine from rat mu opioid receptor expressed in rat C6 cell membranes measured after 1 hr by liquid scintillation counting method
Settings: not given
How it was run: (§1)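 Competition with 0.2 nM [3H]-diprenorphine on membranes (20 μg protein/tube) from stably transfected cells in 50 mM Tris-HCl pH 7.4, 1 h at room temperature with shaking; GF/C filtration, three washes, scintillation counting. Nonspecific binding defined with 10 μM naloxone.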

T1 sequence (P33535 whole entry): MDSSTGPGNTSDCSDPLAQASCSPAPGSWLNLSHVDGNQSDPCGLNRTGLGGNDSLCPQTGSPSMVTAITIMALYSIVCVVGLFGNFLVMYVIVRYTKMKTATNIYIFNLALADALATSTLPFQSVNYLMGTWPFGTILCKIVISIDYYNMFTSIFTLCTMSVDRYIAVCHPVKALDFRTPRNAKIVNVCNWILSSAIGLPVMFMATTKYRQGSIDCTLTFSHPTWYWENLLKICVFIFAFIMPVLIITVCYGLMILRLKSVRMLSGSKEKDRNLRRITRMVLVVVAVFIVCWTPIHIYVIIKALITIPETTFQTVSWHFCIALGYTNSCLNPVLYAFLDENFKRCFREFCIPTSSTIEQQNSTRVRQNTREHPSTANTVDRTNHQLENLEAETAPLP

SMILES	Ki [nM]
Cc1cc(O)cc(C)c1C[C@H](N)C(=O)N[C@@H]1CCN(C(=O)C2CC2)c2ccc(CN3CCc4ccccc4C3)cc21.O=C(O)C(F)(F)F	0.12
Cc1cc(O)cc(C)c1C[C@H](N)C(=O)N[C@@H]1CCN(S(C)(=O)=O)c2ccc(Cc3ccc4c(c3)OCCO4)cc21.O=C(O)C(F)(F)F	0.07
Cc1cc(O)cc(C)c1C[C@H](N)C(=O)N[C@@H]1CCNc2ccc(CN3CCc4ccccc4C3)cc21.O=C(O)C(F)(F)F	0.03
Cc1cc(O)cc(C)c1C[C@H](N)C(=O)N[C@@H]1CCN(C(=O)c2ccccc2)c2ccc(Cc3cnc4ccccc4c3)cc21.O=C(O)C(F)(F)F	0.04
Cc1cc(O)cc(C)c1C[C@H](N)C(=O)N[C@@H]1CCN(S(C)(=O)=O)c2ccc(Cc3cc4ccccc4o3)cc21.O=C(O)C(F)(F)F	0.05

Tested on: Mus musculus
Assay: Antinociceptive activity in C57BL/6 mouse assessed as increase in latency to tail withdrawal up to 10 mg/kg, ip administered at 30 mins interval measured during compound dosing by warm water tail withdrawal assay relative to control
Type: functional
Settings: not given
How it was run: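 Male C57BL/6 mice, 20–30 g, 8–16 weeks. Saline ip, baseline latency 30 min later; then cumulative ip doses 1, 3.2, 10 mg/kg in 5% DMSO/saline at 30 min intervals, latency read 30 min after each. Tail tip (2–3 cm) in 50°C water, 20 s cutoff; expressed as % MPE (MPE = 20 s).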

SMILES	MPE
Cc1cc(O)cc(C)c1C[C@H](N)C(=O)N[C@@H]1CCN(C(=O)C2CC2)c2ccc(CN3CCc4ccccc4C3)cc21.O=C(O)C(F)(F)F	60%
Cc1cc(O)cc(C)c1C[C@H](N)C(=O)N[C@@H]1CCN(S(C)(=O)=O)c2ccc(Cc3ccc4c(c3)OCCO4)cc21.O=C(O)C(F)(F)F	70%
Cc1cc(O)cc(C)c1C[C@H](N)C(=O)N[C@@H]1CCNc2ccc(CN3CCc4ccccc4C3)cc21.O=C(O)C(F)(F)F	inactive
Cc1cc(O)cc(C)c1C[C@H](N)C(=O)N[C@@H]1CCN(C(=O)c2ccccc2)c2ccc(Cc3cnc4ccccc4c3)cc21.O=C(O)C(F)(F)F	100%
Cc1cc(O)cc(C)c1C[C@H](N)C(=O)N[C@@H]1CCN(S(C)(=O)=O)c2ccc(Cc3cc4ccccc4o3)cc21.O=C(O)C(F)(F)F	inactive

Biological target: T2, Delta-type opioid receptor (Rattus norvegicus, UniProt P33533)
Assay: Displacement of [3H]diprenorphine from rat delta opioid receptor expressed in rat C6 cell membranes measured after 1 hr by liquid scintillation counting method
Settings: not given

T2 sequence (P33533 whole entry): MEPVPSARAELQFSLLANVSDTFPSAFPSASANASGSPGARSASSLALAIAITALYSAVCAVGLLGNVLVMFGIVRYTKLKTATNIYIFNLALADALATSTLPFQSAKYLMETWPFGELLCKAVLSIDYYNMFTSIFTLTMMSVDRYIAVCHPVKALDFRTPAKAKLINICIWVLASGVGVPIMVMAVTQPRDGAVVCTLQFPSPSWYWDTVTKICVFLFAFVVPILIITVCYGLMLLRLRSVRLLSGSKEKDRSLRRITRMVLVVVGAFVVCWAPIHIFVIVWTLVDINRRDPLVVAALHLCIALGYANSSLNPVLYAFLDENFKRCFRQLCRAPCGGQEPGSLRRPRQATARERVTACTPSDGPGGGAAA

SMILES	Ki [nM]
Cc1cc(O)cc(C)c1C[C@H](N)C(=O)N[C@@H]1CCN(C(=O)C2CC2)c2ccc(CN3CCc4ccccc4C3)cc21.O=C(O)C(F)(F)F	0.88
Cc1cc(O)cc(C)c1C[C@H](N)C(=O)N[C@@H]1CCN(S(C)(=O)=O)c2ccc(Cc3ccc4c(c3)OCCO4)cc21.O=C(O)C(F)(F)F	1.5
Cc1cc(O)cc(C)c1C[C@H](N)C(=O)N[C@@H]1CCNc2ccc(CN3CCc4ccccc4C3)cc21.O=C(O)C(F)(F)F	3.1
Cc1cc(O)cc(C)c1C[C@H](N)C(=O)N[C@@H]1CCN(C(=O)c2ccccc2)c2ccc(Cc3cnc4ccccc4c3)cc21.O=C(O)C(F)(F)F	0.74
Cc1cc(O)cc(C)c1C[C@H](N)C(=O)N[C@@H]1CCN(S(C)(=O)=O)c2ccc(Cc3cc4ccccc4o3)cc21.O=C(O)C(F)(F)F	1

Biological target: Mu-type opioid receptor (Rattus norvegicus) (UniProt P33535)
Assay: Agonist activity at rat mu opioid receptor expressed in rat C6 glioma cell membranes assessed as stimulation of [35S]GTPgammaS binding measured after 1 hr relative to DAMGO
Type: functional
Settings: not given

Mu-type opioid receptor (Rattus norvegicus), sequence (P33535 whole entry): as the sequence (P33535 whole entry) above

SMILES	Efficacy [%]
Cc1cc(O)cc(C)c1C[C@H](N)C(=O)N[C@@H]1CCN(C(=O)C2CC2)c2ccc(CN3CCc4ccccc4C3)cc21.O=C(O)C(F)(F)F	95
Cc1cc(O)cc(C)c1C[C@H](N)C(=O)N[C@@H]1CCN(S(C)(=O)=O)c2ccc(Cc3ccc4c(c3)OCCO4)cc21.O=C(O)C(F)(F)F	47
Cc1cc(O)cc(C)c1C[C@H](N)C(=O)N[C@@H]1CCNc2ccc(CN3CCc4ccccc4C3)cc21.O=C(O)C(F)(F)F	105
Cc1cc(O)cc(C)c1C[C@H](N)C(=O)N[C@@H]1CCN(C(=O)c2ccccc2)c2ccc(Cc3cnc4ccccc4c3)cc21.O=C(O)C(F)(F)F	43
Cc1cc(O)cc(C)c1C[C@H](N)C(=O)N[C@@H]1CCN(S(C)(=O)=O)c2ccc(Cc3cc4ccccc4o3)cc21.O=C(O)C(F)(F)F	102

Biological target: T3, Kappa-type opioid receptor (Homo sapiens, UniProt P41145)
Assay: Agonist activity at human kappa opioid receptor expressed in CHO cell membranes assessed as stimulation of [35S]GTPgammaS binding measured after 1 hr
Type: functional
Settings: cho

T3 sequence (P41145 whole entry): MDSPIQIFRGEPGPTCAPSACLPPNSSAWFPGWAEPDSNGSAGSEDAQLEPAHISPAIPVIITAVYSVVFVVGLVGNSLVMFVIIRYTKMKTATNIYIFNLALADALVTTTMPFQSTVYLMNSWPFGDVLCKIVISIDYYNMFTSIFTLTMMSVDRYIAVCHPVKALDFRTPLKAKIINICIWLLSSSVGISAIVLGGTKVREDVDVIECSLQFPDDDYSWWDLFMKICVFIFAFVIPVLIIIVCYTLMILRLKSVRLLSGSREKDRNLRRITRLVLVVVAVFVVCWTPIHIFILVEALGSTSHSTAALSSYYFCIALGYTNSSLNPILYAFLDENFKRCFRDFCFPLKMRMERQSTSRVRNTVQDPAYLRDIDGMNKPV

SMILES	EC50
Cc1cc(O)cc(C)c1C[C@H](N)C(=O)N[C@@H]1CCN(C(=O)C2CC2)c2ccc(CN3CCc4ccccc4C3)cc21.O=C(O)C(F)(F)F	Not Active
Cc1cc(O)cc(C)c1C[C@H](N)C(=O)N[C@@H]1CCN(C(=O)c2ccccc2)c2ccc(Cc3cnc4ccccc4c3)cc21.O=C(O)C(F)(F)F	Not Active

Same assay, conditions: read-out: EC50

SMILES	EC50 [nM]
Cc1cc(O)cc(C)c1C[C@H](N)C(=O)N[C@@H]1CCN(S(C)(=O)=O)c2ccc(Cc3ccc4c(c3)OCCO4)cc21.O=C(O)C(F)(F)F	> 500
Cc1cc(O)cc(C)c1C[C@H](N)C(=O)N[C@@H]1CCNc2ccc(CN3CCc4ccccc4C3)cc21.O=C(O)C(F)(F)F	90
Cc1cc(O)cc(C)c1C[C@H](N)C(=O)N[C@@H]1CCN(S(C)(=O)=O)c2ccc(Cc3cc4ccccc4o3)cc21.O=C(O)C(F)(F)F	> 500

Biological target: T3, Kappa-type opioid receptor
Assay: Displacement of [3H]diprenorphine from human kappa opioid receptor expressed in CHO cell membranes measured after 1 hr by liquid scintillation counting method
Settings: not given
How it was run: as §1

SMILES	Ki [nM]
Cc1cc(O)cc(C)c1C[C@H](N)C(=O)N[C@@H]1CCN(C(=O)C2CC2)c2ccc(CN3CCc4ccccc4C3)cc21.O=C(O)C(F)(F)F	40
Cc1cc(O)cc(C)c1C[C@H](N)C(=O)N[C@@H]1CCN(S(C)(=O)=O)c2ccc(Cc3ccc4c(c3)OCCO4)cc21.O=C(O)C(F)(F)F	46
Cc1cc(O)cc(C)c1C[C@H](N)C(=O)N[C@@H]1CCNc2ccc(CN3CCc4ccccc4C3)cc21.O=C(O)C(F)(F)F	2.2
Cc1cc(O)cc(C)c1C[C@H](N)C(=O)N[C@@H]1CCN(C(=O)c2ccccc2)c2ccc(Cc3cnc4ccccc4c3)cc21.O=C(O)C(F)(F)F	100
Cc1cc(O)cc(C)c1C[C@H](N)C(=O)N[C@@H]1CCN(S(C)(=O)=O)c2ccc(Cc3cc4ccccc4o3)cc21.O=C(O)C(F)(F)F	8

Biological target: T3, Kappa-type opioid receptor
Assay: Agonist activity at human kappa opioid receptor expressed in CHO cell membranes assessed as stimulation of [35S]GTPgammaS binding to G protein incubated for 1 hr relative to U69,593
Type: functional
Settings: not given

SMILES	Efficacy
Cc1cc(O)cc(C)c1C[C@H](N)C(=O)N[C@@H]1CCN(C(=O)C2CC2)c2ccc(CN3CCc4ccccc4C3)cc21.O=C(O)C(F)(F)F	inactive
Cc1cc(O)cc(C)c1C[C@H](N)C(=O)N[C@@H]1CCN(S(C)(=O)=O)c2ccc(Cc3ccc4c(c3)OCCO4)cc21.O=C(O)C(F)(F)F	39%
Cc1cc(O)cc(C)c1C[C@H](N)C(=O)N[C@@H]1CCNc2ccc(CN3CCc4ccccc4C3)cc21.O=C(O)C(F)(F)F	25%
Cc1cc(O)cc(C)c1C[C@H](N)C(=O)N[C@@H]1CCN(C(=O)c2ccccc2)c2ccc(Cc3cnc4ccccc4c3)cc21.O=C(O)C(F)(F)F	inactive
Cc1cc(O)cc(C)c1C[C@H](N)C(=O)N[C@@H]1CCN(S(C)(=O)=O)c2ccc(Cc3cc4ccccc4o3)cc21.O=C(O)C(F)(F)F	61%

Biological target: T1, Mu-type opioid receptor
Assay: Agonist activity at rat mu opioid receptor expressed in rat C6 cell membranes assessed as stimulation of [35S]GTPgammaS binding measured after 1 hr
Type: functional
Settings: not given
How it was run: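 Membranes (10–20 μg protein/tube) from stably transfected cells incubated 1 h at 25°C in 50 mM Tris-HCl, 100 mM NaCl, 5 mM MgCl2, pH 7.4, with 0.1 nM [35S]-GTPγS, 30 μM GDP and varying test concentrations; filtration, scintillation counting.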

SMILES	EC50 [nM]
Cc1cc(O)cc(C)c1C[C@H](N)C(=O)N[C@@H]1CCN(C(=O)C2CC2)c2ccc(CN3CCc4ccccc4C3)cc21.O=C(O)C(F)(F)F	0.52
Cc1cc(O)cc(C)c1C[C@H](N)C(=O)N[C@@H]1CCN(S(C)(=O)=O)c2ccc(Cc3ccc4c(c3)OCCO4)cc21.O=C(O)C(F)(F)F	9
Cc1cc(O)cc(C)c1C[C@H](N)C(=O)N[C@@H]1CCNc2ccc(CN3CCc4ccccc4C3)cc21.O=C(O)C(F)(F)F	0.4
Cc1cc(O)cc(C)c1C[C@H](N)C(=O)N[C@@H]1CCN(C(=O)c2ccccc2)c2ccc(Cc3cnc4ccccc4c3)cc21.O=C(O)C(F)(F)F	1
Cc1cc(O)cc(C)c1C[C@H](N)C(=O)N[C@@H]1CCN(S(C)(=O)=O)c2ccc(Cc3cc4ccccc4o3)cc21.O=C(O)C(F)(F)F	0.34

Tested on: not listed separately
Assay: Lipophilicity, log P of the compound
Type: physicochemical
Settings: octanol/water

SMILES	logP
Cc1cc(O)cc(C)c1C[C@H](N)C(=O)N[C@@H]1CCN(C(=O)C2CC2)c2ccc(CN3CCc4ccccc4C3)cc21.O=C(O)C(F)(F)F	3.8
Cc1cc(O)cc(C)c1C[C@H](N)C(=O)N[C@@H]1CCN(S(C)(=O)=O)c2ccc(Cc3ccc4c(c3)OCCO4)cc21.O=C(O)C(F)(F)F	3
Cc1cc(O)cc(C)c1C[C@H](N)C(=O)N[C@@H]1CCNc2ccc(CN3CCc4ccccc4C3)cc21.O=C(O)C(F)(F)F	3.7
Cc1cc(O)cc(C)c1C[C@H](N)C(=O)N[C@@H]1CCN(S(C)(=O)=O)c2ccc(Cc3cc4ccccc4o3)cc21.O=C(O)C(F)(F)F	3.8

Biological target: Delta-type opioid receptor (Rattus norvegicus) (UniProt P33533)
Assay: Agonist activity at rat delta opioid receptor expressed in rat C6 cell membranes assessed as stimulation of [35S]GTPgammaS binding incubated for 1 hr relative to DPDPE
Type: functional
Settings: not given

Delta-type opioid receptor (Rattus norvegicus), sequence (P33533 whole entry): as the sequence (P33533 whole entry) above

SMILES	Efficacy
Cc1cc(O)cc(C)c1C[C@H](N)C(=O)N[C@@H]1CCN(C(=O)C2CC2)c2ccc(CN3CCc4ccccc4C3)cc21.O=C(O)C(F)(F)F	inactive
Cc1cc(O)cc(C)c1C[C@H](N)C(=O)N[C@@H]1CCN(S(C)(=O)=O)c2ccc(Cc3ccc4c(c3)OCCO4)cc21.O=C(O)C(F)(F)F	inactive
Cc1cc(O)cc(C)c1C[C@H](N)C(=O)N[C@@H]1CCNc2ccc(CN3CCc4ccccc4C3)cc21.O=C(O)C(F)(F)F	inactive
Cc1cc(O)cc(C)c1C[C@H](N)C(=O)N[C@@H]1CCN(S(C)(=O)=O)c2ccc(Cc3cc4ccccc4o3)cc21.O=C(O)C(F)(F)F	inactive

Biological target: T2, Delta-type opioid receptor
Assay: Agonist activity at rat delta opioid receptor expressed in rat C6 cell membranes assessed as stimulation of [35S]GTPgammaS binding measured after 1 hr
Type: functional
Settings: c6

SMILES	EC50
Cc1cc(O)cc(C)c1C[C@H](N)C(=O)N[C@@H]1CCN(C(=O)C2CC2)c2ccc(CN3CCc4ccccc4C3)cc21.O=C(O)C(F)(F)F	Not Active
Cc1cc(O)cc(C)c1C[C@H](N)C(=O)N[C@@H]1CCN(S(C)(=O)=O)c2ccc(Cc3ccc4c(c3)OCCO4)cc21.O=C(O)C(F)(F)F	Not Active
Cc1cc(O)cc(C)c1C[C@H](N)C(=O)N[C@@H]1CCNc2ccc(CN3CCc4ccccc4C3)cc21.O=C(O)C(F)(F)F	Not Active
Cc1cc(O)cc(C)c1C[C@H](N)C(=O)N[C@@H]1CCN(C(=O)c2ccccc2)c2ccc(Cc3cnc4ccccc4c3)cc21.O=C(O)C(F)(F)F	Not Active
Cc1cc(O)cc(C)c1C[C@H](N)C(=O)N[C@@H]1CCN(S(C)(=O)=O)c2ccc(Cc3cc4ccccc4o3)cc21.O=C(O)C(F)(F)F	Not Active

Species on record: Rattus norvegicus
Assay: Selectivity ratio of Ki for rat delta opioid receptor expressed in rat C6 cell membranes to Ki for rat mu opioid receptor expressed in rat C6 cell membranes
Type: cell-based
Settings: not given
How it was run: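 Competition binding against 0.2 nM [3H]-diprenorphine, using C6 membranes expressing rat MOR or rat DOR (20 μg protein/tube). Run in 50 mM Tris-HCl pH 7.4, 1 h at room temperature with shaking, then filtration and scintillation counting. Nonspecific binding with 10 μM naloxone.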

SMILES	Ratio Ki
Cc1cc(O)cc(C)c1C[C@H](N)C(=O)N[C@@H]1CCN(C(=O)C2CC2)c2ccc(CN3CCc4ccccc4C3)cc21.O=C(O)C(F)(F)F	7
Cc1cc(O)cc(C)c1C[C@H](N)C(=O)N[C@@H]1CCN(S(C)(=O)=O)c2ccc(Cc3ccc4c(c3)OCCO4)cc21.O=C(O)C(F)(F)F	21
Cc1cc(O)cc(C)c1C[C@H](N)C(=O)N[C@@H]1CCN(S(C)(=O)=O)c2ccc(Cc3cc4ccccc4o3)cc21.O=C(O)C(F)(F)F	20
